Experimental data published in ChEMBL document CHEMBL2429803, “Animal toxicity of hairpin pyrrole-imidazole polyamides varies with the turn unit” (J Med Chem, 2013).

Tests used:
[1] = Drug uptake in nucleus of C57BL/6J mouse liver at 3 mg/kg, sc after 24 hrs by confocal microscopic analysis; format: ADME, organism-based; parameters: dose 3 mg/kg, route subcutaneous; conditions: in vivo
Procedure, shortened: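 Male C57BL/6J mice, 2 per group, injected with 50 nmol (~3 mg/kg) of fluorescein-conjugated polyamide and sacrificed 24 h later. Liver fixed in 10% formalin for 48 h, cryoprotected in 15% then 30% sucrose, and frozen. Nuclear fluorescence assessed by confocal microscopy in 10 μm sections.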

Mus musculus [2] = assay: Acute toxicity in C57BL/6J mouse assessed as weight loss at 10 mg/kg, sc after 9 days; format: organism-based; parameters: dose 10 mg/kg, route subcutaneous; conditions: in vivo, 216 h
Procedure, shortened: (§1)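 Male C57BL/6J mice, 8 weeks old, were acclimated 3 days and then given a single sc injection of 1, 3 or 10 mg/kg in 25% DMSO/saline vehicle (up to 200 μL), n = 4 per group. Weight, behaviour and appearance were monitored daily for 9 days before sacrifice. The humane end point was visible duress or weight loss over 15% of the original.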

Mus musculus [3] = assay: Toxicity in C57BL/6J mouse assessed as epithelial necrosis and apoptosis in kidney at 1 mg/kg, sc administered every 3 days for a cycle of 3 injections measured 2 days post last injection; format: organism-based; parameters: dose 1 mg/kg, route subcutaneous; conditions: in vivo, 48 h
Procedure, shortened: (§2)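 Male C57BL/6J mice, 8 weeks old, given 1 mg/kg sc every 3 days for three injections and sacrificed 2 days after the last one. Two mice per group fixed in 10% formalin. A veterinary pathologist, blinded, examined cecum, duodenum, heart, ileum, kidney, liver, lung, pancreas, spleen and stomach. Lesions graded mild, moderate or severe.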

[4] = Metabolic stability in human liver microsomes after 1 hr by LC/MS/MS analysis; format: ADME, Microsome; conditions: read-out: Stability
Procedure, shortened: (§3)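 Compound incubated at 37 °C for 60 min with 1 mg/mL human or mouse liver microsomes in 100 mM KH2PO4, 3 mM MgCl2, pH 7.4, with 2 mM NADPH or without it. Stopped with ice-cold methanol, then precipitate removed. Analyzed by LC/MS/MS as % remaining versus time zero. Duplicates.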

Mus musculus [5] = assay: Acute toxicity in C57BL/6J mouse assessed as lesions in stomach at 1 to 10 mg/kg, sc after 9 days; format: organism-based; parameters: dose 1-10 mg/kg, route subcutaneous; conditions: in vivo, 216 h
Procedure, shortened: (§4)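 Male C57BL/6J mice, 8 weeks old, received a single sc dose (1, 3 or 10 mg/kg in 25% DMSO/saline, n = 4 per group) and were sacrificed after 9 days. Two representative animals per group were fixed in 10% formalin. Cecum, duodenum, heart, ileum, kidney, liver, lung, pancreas, spleen and stomach were examined blind by a veterinary pathologist and lesions graded mild, moderate or severe.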

Mus musculus [6] = assay: Acute toxicity in C57BL/6J mouse assessed as acute morbidity at 10 mg/kg, sc after 9 days; format: organism-based; parameters: dose 10 mg/kg, route subcutaneous; conditions: in vivo, 216 h; procedure, shortened: as §1
Mus musculus [7] = assay: Acute toxicity in C57BL/6J mouse assessed as mild lymphoid apoptosis in white pulp of spleen at 10 mg/kg, sc after 9 days; format: organism-based; parameters: dose 10 mg/kg, route subcutaneous; conditions: in vivo, 216 h; procedure, shortened: as §4
Mus musculus [8] = assay: Acute toxicity in C57BL/6J mouse assessed as lesions in pancreas at 1 to 10 mg/kg, sc after 9 days; format: organism-based; parameters: dose 1-10 mg/kg, route subcutaneous; conditions: in vivo, 216 h; procedure, shortened: as §4
[9] = Metabolic stability in mouse liver microsomes after 1 hr by LC/MS/MS analysis; format: ADME, Microsome; conditions: read-out: Stability; procedure, shortened: as §3
[10] = Metabolic stability in human liver microsomes after 1 hr by LC/MS/MS analysis in presence of NADPH; format: ADME, Microsome; conditions: read-out: Stability; procedure, shortened: as §3
Mus musculus [11] = assay: Acute toxicity in C57BL/6J mouse assessed as lesions in GI tract at 1 to 10 mg/kg, sc after 9 days; format: organism-based, Gastrointestinal tract; parameters: dose 1-10 mg/kg, route subcutaneous; conditions: in vivo, 216 h; procedure, shortened: as §4
Mus musculus [12] = assay: Acute toxicity in C57BL/6J mouse assessed as lesions in heart at 1 to 10 mg/kg, sc after 9 days; format: organism-based; parameters: dose 1-10 mg/kg, route subcutaneous; conditions: in vivo, 216 h; procedure, shortened: as §4
Mus musculus [13] = assay: Toxicity in C57BL/6J mouse assessed as morbidity at 1 mg/kg, sc administered every 3 days for a cycle of 3 injections; format: organism-based; parameters: dose 1 mg/kg, route subcutaneous; conditions: in vivo, 72 h
Procedure, shortened: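 Male C57BL/6J mice, 3 per group, given 1 mg/kg sc every 3 days. Weight recorded on injection days. Watched for signs of duress. Humane end point was visible duress or weight loss over 15% of starting body weight.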

Mus musculus [14] = assay: Acute toxicity in C57BL/6J mouse assessed as diffuse hepatocellular necrosis and apoptosis at 10 mg/kg, sc after 9 days; format: organism-based; parameters: dose 10 mg/kg, route subcutaneous; conditions: in vivo, 216 h; procedure, shortened: as §4
Mus musculus [15] = assay: Toxicity in C57BL/6J mouse assessed as weight loss at 1 mg/kg, sc administered every 3 days for a cycle of 3 injections; format: organism-based; parameters: dose 1 mg/kg, route subcutaneous; conditions: in vivo, 72 h
Procedure, shortened: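 8-week-old male C57BL/6J mice, acclimated 3 days, groups of three, dosed sc in 25% DMSO/saline vehicle once every 3 days, sacrificed 2 days after the last injection. Body weight recorded on injection days and at end point; humane end point set at visible duress or >15% loss of original body weight.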

Mus musculus [16] = assay: Acute toxicity in C57BL/6J mouse assessed as diffuse hepatocellular necrosis and apoptosis at 10 mg/kg, sc after 9 days; conditions: in vivo, 216 h
Mus musculus [17] = assay: Acute toxicity in C57BL/6J mouse assessed as tubular epithelial necrosis and apoptosis in kidney at 3 mg/kg, sc after 9 days; format: organism-based; parameters: dose 3 mg/kg, route subcutaneous; conditions: in vivo, 216 h; procedure, shortened: as §4
Mus musculus [18] = assay: Acute toxicity in C57BL/6J mouse assessed as moderate atypical tubular regeneration in kidney at 3 mg/kg, sc after 9 days; format: organism-based; parameters: dose 3 mg/kg, route subcutaneous; conditions: in vivo, 216 h; procedure, shortened: as §4
Mus musculus [19] = assay: Toxicity in C57BL/6J mouse assessed as mild multifocal hepatocellular necrosis and apoptosis in liver at 1 mg/kg, sc administered every 3 days for a cycle of 3 injections measured 2 days post last injection; format: organism-based; parameters: dose 1 mg/kg, route subcutaneous; conditions: in vivo, 48 h; procedure, shortened: as §2
Mus musculus [20] = assay: Acute toxicity in C57BL/6J mouse assessed as lesions in lungs at 1 to 10 mg/kg, sc after 9 days; format: organism-based; parameters: dose 1-10 mg/kg, route subcutaneous; conditions: in vivo, 216 h; procedure, shortened: as §4
[21] = Metabolic stability in mouse liver microsomes after 1 hr by LC/MS/MS analysis in presence of NADPH; format: ADME, Microsome; conditions: read-out: Stability; procedure, shortened: as §3
Mus musculus [22] = assay: Toxicity in C57BL/6J mouse assessed as mild tubular attenuation in kidney at 1 mg/kg, sc administered every 3 days for a cycle of 3 injections measured 2 days post last injection; format: organism-based; parameters: dose 1 mg/kg, route subcutaneous; conditions: in vivo, 48 h; procedure, shortened: as §2
Mus musculus [23] = assay: Toxicity in C57BL/6J mouse assessed as karyomegaly in kidney at 1 mg/kg, sc administered every 3 days for a cycle of 3 injections measured 2 days post last injection; format: organism-based; parameters: dose 1 mg/kg, route subcutaneous; conditions: in vivo, 48 h; procedure, shortened: as §2

With `CC(=O)N[C@@H](CNC(=O)c1cc(NC(=O)c2cc(NC(=O)c3cc(NC(=O)c4nccn4C)cn3C)cn2C)cn1C)CC(=O)Nc1cn(C)c(C(=O)Nc2cc(C(=O)Nc3cc(C(=O)Nc4cc(C(=O)NCCCN(C)CCCNC(=S)Nc5ccc(-c6c7ccc(=O)cc-7oc7cc(O)ccc67)c(C(=O)O)c5)n(C)c4)n(C)c3)n(C)c2)n1` the Drug uptake [1] was “Active”.
With `Cn1cc2cc1C(=O)NCCCC(=O)Nc1cn(C)c(n1)C(=O)Nc1cc(n(C)c1)C(=O)Nc1cc(n(C)c1)C(=O)Nc1cc(n(C)c1)C(=O)NCC[C@@H](N)C(=O)Nc1cn(C)c(n1)C(=O)Nc1cc(n(C)c1)C(=O)Nc1cc(n(C)c1)C(=O)N2` the Activity (Mus musculus [2]) was “Non-toxic”.
For `CN(CCCNC(=O)c1cccc(C(=O)O)c1)CCCNC(=O)c1cc(NC(=O)c2cc(NC(=O)c3cc(NC(=O)c4nc(NC(=O)C[C@@H](N)CNC(=O)c5cc(NC(=O)c6cc(NC(=O)c7cc(NC(=O)c8nccn8C)cn7C)cn6C)cn5C)cn4C)cn3C)cn2C)cn1C`, the Activity (Mus musculus [3]) was “Toxic”, the remaining at 1 h [4] was greater than 90% and the Activity (Mus musculus [5]) was “Non-toxic”. For the same molecule, the Activity (Mus musculus [6]) was “Toxic”, the Activity (Mus musculus [7]) was “Toxic” and the Activity (Mus musculus [8]) was “Non-toxic”. For the same molecule, the remaining at 1 h [9] was greater than 90%, the remaining at 1 h [10] was greater than 90% and the Activity (Mus musculus [11]) was “Non-toxic”. For the same molecule, the Activity (Mus musculus [12]) was “Non-toxic”, the Activity (Mus musculus [13]) was “Non-toxic” and the Activity (Mus musculus [14]) was “Toxic”. For the same molecule, the Activity (Mus musculus [2]) was “Toxic”, the Activity (Mus musculus [15]) was “Non-toxic” and the Activity (Mus musculus [16]) was “Toxic”. The Activity (Mus musculus [17]) was “Toxic”, the Activity (Mus musculus [18]) was “Toxic” and the Activity (Mus musculus [19]) was “Toxic”. The Activity (Mus musculus [20]) was “Non-toxic”, the remaining at 1 h [21] was greater than 90% and the Activity (Mus musculus [22]) was “Toxic”. The Activity (Mus musculus [23]) was “Toxic”.
